# Assay outcomes deposited in PubChem by several laboratories.
# NadD inh: inhibitors of Staphylococcus aureus NadD; purified NadD enzyme, colorimetric absorbance read-out; inhibition, % at 20 µM; 360,000 tested, 0.78% active; in the data active = inhibition above about 26%
# SENP1 FRET inh: SENP1 (human) catalytic domain inhibition; Q9P0U3; recombinant SENP1 catalytic domain, CyPet-SUMO1-YPet FRET cleavage; inhibition, % at 10 µM; 360,000 tested, 0.21% active; AID 624204;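 active = inhibition at least 30% at 10 µM, raw YFP signal under a set limit, fluorescence ratio 0.5 to 1.5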;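 also: 0% = enzyme with DMSO and 100% = no enzyme wells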
#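 Test system: recombinant human SENP1 catalytic domain, His6-tagged / Medium: pH 8 Tris buffer with EDTA, NaCl, BME, BSA, NP40, catalase / Also added: SUMO1 FRET substrate flanked by Cypet and Ypet, 25 nM / Times: 50 min reaction at room temperature / Signal: FRET, CFP and YFP emission / Control set: no-enzyme low control and enzyme-plus-DMSO high control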
# ABHD5 PLIN5 PPI: blocks binding of human ABHD5 to perilipin-5. Q00G26+Q8WTS1. Split G. princeps luciferase complementation, luminescence, 4 h. inhibition, % at 4 µM. 360,000 tested, 0.78% active. AID 602281;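 active = inhibition above the mean inhibition across every tested compound plus 3 SD, cut at about 22% in these data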;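 also: 0% = DMSO only wells and the 100% control is not disclosed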
# GRK2 aptamer HTS: blocks RNA aptamer binding to human GRK2; P25098; bead flow cytometry, FAM-aptamer displacement from GRK2; inhibition of aptamer binding, % at 10 µM; 330,000 tested, 0.59% active; AID 488847;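 active = inhibition of aptamer binding above 40%, roughly 3 SD of noise, on plates passing a quality check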;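 also: median bead fluorescence of bound FAM aptamer so fluorescent compounds give negative values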
# B2AR ag: human beta-2 adrenergic receptor agonism by FAP; P07550; Am2.2-beta2AR cells, FAP receptor internalization, flow cytometry; response, % (test concentration not listed); 340,000 tested, 0.43% active;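 active = response above a set limit, near 3 SD of response in nonfluorescent compounds, cut at about 42% in these data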
# ABHD5 PLIN5 conf: ABHD5-PLIN5 interaction inhibition, confirmed. biochemical ABHD5-PLIN5 interaction, luminescence. shares compounds with ABHD5 PLIN5 PPI. AID 651612. inhibition, % at 4 µM. 2,200 tested, 67% active; in the data active = inhibition above about 23%;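 also: 0% = DMSO vehicle wells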
# HNF4 counter: counter-screen for ABHD5-PLIN5 inhibitors: HNF4 split-luciferase; shares compounds with ABHD5 PLIN5 PPI; HNF4 dimerization, luminescence, biochemical; inhibition, % at 4 µM; 2,200 tested, 77% active;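 active = mean inhibition across replicate wells exceeding the computed hit threshold, cut at about 13% in these data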;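 also: light from luciferase halves that rejoin when HNF4 fusion proteins dimerize; 0% = DMSO only wells and the 100% control is not given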
# The depositor's hits bear a star; . = not tested or not shown. Rows were chosen to be rich in hits. Some 2.5% of all compounds tested hit in one or more screens of this group.
SMILES,NadD inh,SENP1 FRET inh,ABHD5 PLIN5 PPI,GRK2 aptamer HTS,B2AR ag,ABHD5 PLIN5 conf,HNF4 counter
CN(C)CCCNC(=O)C[C@H]1C[C@H](C(=O)N2CCOCC2)[C@@]2(CCC3CCCC3)c3[nH]c4cc(-c5ccco5)ccc4c3CCN2C1=O,9,-5,25*,0,63*,14,11
O=C(/C=C/c1ccccn1)c1cc(Cl)cc(Cl)c1O,14,-78,23*,0,32,45*,31*
O=C(Nc1cc(Cl)ccc1-n1cncn1)c1ccc([N+](=O)[O-])s1,5,-6,1,0,-14,.,.
Cc1ccc2nc3c(cc(C(=O)NCc4ccco4)c(=N)n3Cc3ccco3)c(=O)n2c1,19,-27,33*,10,4,10,29*
Cc1cc2oc(=O)sc2cc1NS(=O)(=O)c1ccccc1,2,1,39*,0,10,-72,-27
O=c1c2cc([N+](=O)[O-])ccc2sn1-c1ccccc1,7,0,-10,.,.,.,.
CCOC(=O)/C=C1\CN(C(C)c2ccccc2)S(=O)(=O)c2ccccc21 (stereo not drawn),15,2,59*,0,-2,7,4
C=C(C(=O)c1ccccc1)C(NC(C)(C)C)c1ccccc1 (stereo not drawn),-5,0,42*,.,29,65*,54*
Cc1ccc(C)c(-n2sc3ccc(F)cc3c2=O)c1,16,1,100*,0,4,76*,114*
O=C(OCC(=O)N1CCN(c2ccc(F)cc2)CC1)c1cnc2ccccc2n1,11,-2,0,0,3,.,.
CC(=O)N1CCN(CC(O)COc2ccc(S(=O)(=O)N3CCOCC3)cc2)CC1 (stereo not drawn),2,3,4,0,-4,.,.
Cc1ccc(S(=O)(=O)N2C[C@@]3(O)Cn4c(=O)ccc(=O)n4C[C@@]3(OC(=O)NCC3CCCCC3)C2)cc1,6,-1,37*,.,.,58*,2
Cc1cccc(C)c1NC(=O)NC1(C(=O)NCc2ccncc2)CCCCC1,-1,1,0,0,1,.,.
O=C(c1cc(C2CC2)nn1-c1ccccc1)N1CCN(Cc2ccccc2)CC1,7,1,-1,.,.,.,.
CNC[C@H](Cc1ccccc1)NC[C@@H](Cc1cccc2ccccc12)NCCc1ccc(C)cc1,17,-18,39*,0,98*,5,14*
CCCC(=O)NC1=C(Cl)C(=O)c2ccccc2C1=O,7,1,48*,.,38,64*,101*
O=C(O)c1ccccc1NS(=O)(=O)c1cccc(-n2sc3ccccc3c2=O)c1,9,-3,37*,4,-4,93*,115*
C=C1C(=O)[C@]23C[C@H]1CCC2[C@@]1(C)C(C[C@@H]3O)[C@](C)(C(=O)OC)CC[C@@H]1O (stereo partly drawn),-8,3,39*,.,.,67*,108*
COc1ccc(C=CC(=O)c2ccc(OC)c(OC)c2O)cc1OC,-10,1,46*,.,17,55*,44*
O=C(Nc1nc(-c2ccco2)c(-c2ccco2)s1)C1CCC1,9,-9,36*,0,-9,13,46*
O=C(Nc1ccc(N2CCOCC2)c(Cl)c1)c1cc(F)c(F)cc1Cl,3,-1,-1,1,7,.,.
O=C(N/N=C/C=C/c1ccco1)c1ccccc1Cl,1,-4,33*,2,3,32*,37*
COc1cccc(C(=O)Nc2nnc(SCC(=O)Nc3ccc(NC(C)=O)cc3)s2)c1,-9,1,6,0,3,.,.
COc1cc(OC)cc(C(=O)NC(=S)NCCc2ccccc2)c1,-3,0,-2,8,-10,.,.
CCCCNC(=O)C[C@@H]1C[C@@]2(C(=O)OCC)CCCC=C2N(Cc2ccccc2)C1=O,.,-2,-2,.,.,.,.
COc1cccc(C(C)NC(=O)Cc2cccs2)c1 (stereo not drawn),7,0,1,0,2,.,.
Cc1ccccc1N1C(=O)CC(Sc2nnc(-c3ccccc3)o2)C1=O (stereo not drawn),-1,1,35*,3,16,60*,98*
